Measured values: ChEMBL document CHEMBL1138258, “Optimizing cell permeation of an antibiotic resistance inhibitor for improved efficacy” (J Med Chem, 2007)

What was measured:
Escherichia coli = assay: Antibacterial activity against Escherichia coli K12 JM109 overexpressing beta-lactamase; type: functional
Method in brief: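 Broth microdilution in Mueller Hinton broth against E. coli K12 JM109 overexpressing AmpC from a heat-sensitive pOGO plasmid. Ampicillin MIC determined with and without boronic acids; final inoculum 5 × 10^5 CFU/mL; DMSO below 5%.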

[1] = Dissociation constant, pKa of the compound; type: physicochemical
Method in brief: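 UV spectrophotometric determination on 10^-4 M aqueous solutions, by two methods. First, spectra were recorded at pH between 2 and 12 with ionic strength fixed at 0.01. Second, solutions at pH 2 (0.5 N HCl) were titrated with 0.5 N NaOH up to pH 12. pKa was derived with the Henderson-Hasselbalch equation and absorption-spectra extrapolation.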

| SMILES | MIC (Escherichia coli) | pKa [1] |
| --- | --- | --- |
| O=CN(C=O)Cc1ccc2sc(B(O)O)cc2c1 | 92 µM | 6.39 |
| OCCN(CCO)Cc1ccc2sc(B(O)O)cc2c1 | – | 6.39 |
| O=CNCc1ccc2sc(B(O)O)cc2c1 | – | 6.6 |
| O=[N+]([O-])c1cccc(NCc2ccc3sc(B(O)O)cc3c2)c1 | 78 µM | 6.39 |
| OB(O)c1cc2cc(CNc3ccc(C(O)(C(F)(F)F)C(F)(F)F)cc3)ccc2s1 | – | 6.39 |
| OB(O)c1cccc(NCc2ccc3sc(B(O)O)cc3c2)c1 | – | 6.39 |
| CC(=O)c1ccc(NCc2ccc3sc(B(O)O)cc3c2)cc1 | 314 µM | 6.39 |
| O=C(O)c1cccc(NCc2ccc3sc(B(O)O)cc3c2)c1 | – | 6.39 |
| O=C(O)CNCc1ccc2sc(B(O)O)cc2c1 | 92 µM | 6.39 |
| Nn1cn[n+](Cc2ccc3sc(B(O)O)cc3c2)c1 | 117 µM | 6.39 |
| OB(O)c1cc2cc(CSc3ccccc3)ccc2s1 | 84 µM | 6.39 |
| OB(O)c1cc2cc(COCc3ccccc3)ccc2s1 | – | 6.39 |
| OB(O)c1cc2cc(COc3ccc(Cl)c(Cl)c3)ccc2s1 | – | 6.39 |
| Cc1ccc2sc(B(O)O)cc2c1 | 117 µM | 6.39 |
| OB(O)c1cc2ccccc2s1 | 359 µM | 6.39 |
| OB(O)c1cc2cc(CNc3ccc(N4CCOCC4)cc3)ccc2s1 | – | 6.39 |
| OB(O)c1cc2cc(Cn3ccnc3)ccc2s1 | 94 µM | 6.39 |
| OCc1ccc2sc(B(O)O)cc2c1 | – | 6.39 |
| OB(O)c1cc2cc(COc3ccccc3)ccc2s1 | – | 6.39 |
| OB(O)c1cc2cc(CNc3ccc(Cl)c(Cl)c3)ccc2s1 | 147 µM | 6.39 |
| COc1ccc(NCc2ccc3sc(B(O)O)cc3c2)cc1OC | – | 6.39 |
| OB(O)c1cc2cc(CBr)ccc2s1 | – | 6.39 |
| OB(O)c1cc2cc(CN3CCNCC3)ccc2s1 | – | 6.39 |
| CC1(C)S[C@@H]2[C@H](NC(=O)[C@H](N)c3ccccc3)C(=O)N2[C@H]1C(=O)O [AMPICILLIN] | 512 µg/mL | – |
